Measurements reported in ChEMBL document CHEMBL2417507, “Synthesis and bioevaluation of some new isoniazid derivatives” (Bioorg Med Chem, 2013).
In brackets after ≈: the same amount, converted by molar mass. Activity calls are given as the source filed them. The rule behind the calls is not given here.

Tests used:
[1] = tested on: HCT-8; experiment: Induction of apoptosis in human HCT8 cells assessed as late apoptotic cells at 50 ug/mL after 24 hrs by Annexin V-FITC and propidium iodide staining-based flow cytometric analysis (reference value: 2.97%); type: cell-based; conditions: hct-8, 24 h
[2] = tested on: HCT-8; experiment: Induction of apoptosis in human HCT8 cells assessed as necrotic cells at 50 ug/mL after 24 hrs by Annexin V-FITC and propidium iodide staining-based flow cytometric analysis (reference value: 7.73%); type: cell-based; conditions: hct-8, 24 h
[3] = tested on: HCT-8; experiment: Cell cycle arrest in human HCT8 cells assessed as accumulation at G0/G1 phase at 50 ug/mL after 24 hrs by propidium iodide staining-based flow cytometric analysis (reference value: 46.43%); type: ADME; conditions: hct-8, 24 h
[4] = Induction of apoptosis in human HCT8 cells assessed as viable cells at 50 ug/mL after 24 hrs by Annexin V-FITC and propidium iodide staining-based flow cytometric analysis (reference value: 87.7%); type: cell-based, HCT-8; conditions: read-out: Activity
[5] = tested on: Acinetobacter baumannii; experiment: Antibacterial activity against Acinetobacter baumannii 135 assessed as growth inhibition at 1 mg/mL after 24 hrs by agar-disk diffusion technique; type: functional, organism-based
Procedure, shortened: (§1)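 Agar-disk diffusion, adapted: plates seeded with 0.5 McFarland suspension prepared from 24 h cultures; 5 µL of a 1 mg/mL compound solution spotted onto the seeded solid medium; incubated 24 h at 37 °C. Stocks made in DMSO.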

[6] = tested on: Radical scavenging activity; experiment: Antioxidant activity assessed as DPPH radical scavenging activity at 0.1 mg/mL after 30 mins under dark conditions by spectrophotometric analysis relative to control; type: functional
Procedure, shortened: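 Compounds dissolved in methanol at 0.1 mg/mL; 0.2 mL mixed with 1.8 mL of 2 × 10^-4 M DPPH in methanol and kept in the dark 30 min. Absorbance read at 517 nm. The blank was DPPH plus methanol. TAC (%) = (Abs initial − Abs 30 min)/Abs initial × 100.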

[7] = tested on: Pseudomonas putida; experiment: Antibacterial activity against Pseudomonas putida 160 assessed as growth inhibition at 1 mg/mL after 24 hrs by agar-disk diffusion technique; type: functional, organism-based; procedure, shortened: as §1
[8] = tested on: HCT-8; experiment: Decrease in NAT2 gene expression in human HCT8 cells at 50 ug/mL after 24 hrs by RT-PCR analysis; type: ADME, cell-based; conditions: hct-8, 24 h
[9] = tested on: HCT-8; experiment: Cell cycle arrest in human HCT8 cells assessed as accumulation at G2/M phase at 50 ug/mL after 24 hrs by propidium iodide staining-based flow cytometric analysis (reference value: 13.83%); type: ADME; conditions: hct-8, 24 h
[10] = tested on: Proteus mirabilis; experiment: Antibacterial activity against Proteus mirabilis 1751 assessed as growth inhibition at 1 mg/mL after 24 hrs by agar-disk diffusion technique; type: functional, organism-based; procedure, shortened: as §1
[11] = tested on: Acinetobacter baumannii; experiment: Antibacterial activity against Acinetobacter baumannii 136 assessed as growth inhibition at 1 mg/mL after 24 hrs by agar-disk diffusion technique; type: functional, organism-based; procedure, shortened: as §1
[12] = tested on: Pseudomonas aeruginosa; experiment: Antibacterial activity against Pseudomonas aeruginosa 1144 assessed as growth inhibition at 1 mg/mL after 24 hrs by agar-disk diffusion technique; type: functional, organism-based; procedure, shortened: as §1
[13] = tested on: Mycobacterium tuberculosis; experiment: Antimycobacterial activity against Mycobacterium tuberculosis after 8 days by micro plate Alamar Blue assay; type: functional; conditions: 192 h
Procedure, shortened: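 Clinical M. tuberculosis strain grown in Middlebrook 7H9 broth. Compounds were dissolved in DMSO and serially diluted twofold on the plate, final 25 to 0.012 µg/mL. Plates were sealed and held 8 days at 37 °C. Alamar Blue with 10% Tween 80 (1:1) was then added for another 24 h at 37 °C. MIC was the lowest concentration preventing the blue-to-pink change.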

[14] = tested on: HCT-8; experiment: Induction of apoptosis in human HCT8 cells assessed as early apoptotic cells at 50 ug/mL after 24 hrs by Annexin V-FITC and propidium iodide staining-based flow cytometric analysis (reference value: 1.57%); type: cell-based; conditions: hct-8, 24 h
[15] = tested on: Enterobacter cloacae; experiment: Antibacterial activity against Enterobacter cloacae 1845 assessed as growth inhibition at 1 mg/mL after 24 hrs by agar-disk diffusion technique; type: functional, organism-based; procedure, shortened: as §1
[16] = tested on: Pseudomonas aeruginosa; experiment: Antibacterial activity against Pseudomonas aeruginosa 165 assessed as growth inhibition at 1 mg/mL after 24 hrs by agar-disk diffusion technique; type: functional, organism-based; procedure, shortened: as §1
[17] = tested on: HCT-8; experiment: Cell cycle arrest in human HCT8 cells assessed as accumulation at S phase at 50 ug/mL after 24 hrs by propidium iodide staining-based flow cytometric analysis (reference value: 39.43%); type: ADME; conditions: hct-8, 24 h
[18] = tested on: HCT-8; experiment: Decrease in NAT1 gene expression in human HCT8 cells at 50 ug/mL after 24 hrs by RT-PCR analysis; type: ADME, cell-based; conditions: hct-8, 24 h
[19] = tested on: Klebsiella pneumoniae; experiment: Antibacterial activity against Klebsiella pneumoniae 1756 assessed as growth inhibition at 1 mg/mL after 24 hrs by agar-disk diffusion technique; type: functional, organism-based; procedure, shortened: as §1
[20] = tested on: Pseudomonas aeruginosa; experiment: Antibacterial activity against Pseudomonas aeruginosa ATCC 27853 assessed as growth inhibition at 1 mg/mL after 24 hrs by agar-disk diffusion technique; type: functional, organism-based; procedure, shortened: as §1
[21] = tested on: Morganella morganii; experiment: Antibacterial activity against Morganella morganii 2810 assessed as growth inhibition at 1 mg/mL after 24 hrs by agar-disk diffusion technique; type: functional, organism-based; procedure, shortened: as §1
[22] = tested on: Acinetobacter baumannii; experiment: Antibacterial activity against Acinetobacter baumannii 247 assessed as growth inhibition at 1 mg/mL after 24 hrs by agar-disk diffusion technique; type: functional, organism-based; procedure, shortened: as §1
[23] = tested on: Escherichia coli; experiment: Antibacterial activity against Escherichia coli 1777 assessed as growth inhibition at 1 mg/mL after 24 hrs by agar-disk diffusion technique; type: functional, organism-based; procedure, shortened: as §1
[24] = tested on: Acinetobacter baumannii; experiment: Antibacterial activity against Acinetobacter baumannii 125 assessed as growth inhibition at 1 mg/mL after 24 hrs by agar-disk diffusion technique; type: functional, organism-based; procedure, shortened: as §1
[25] = tested on: Staphylococcus aureus; experiment: Antibacterial activity against Staphylococcus aureus assessed as growth inhibition at 1 mg/mL after 24 hrs by agar-disk diffusion technique; type: functional, organism-based; procedure, shortened: as §1
[26] = tested on: Staphylococcus hominis; experiment: Antibacterial activity against Staphylococcus hominis 1813 assessed as growth inhibition at 1 mg/mL after 24 hrs by agar-disk diffusion technique; type: functional, organism-based; procedure, shortened: as §1
[27] = tested on: Acinetobacter baumannii; experiment: Antibacterial activity against Acinetobacter baumannii 192 assessed as growth inhibition at 1 mg/mL after 24 hrs by agar-disk diffusion technique; type: functional, organism-based; procedure, shortened: as §1
[28] = tested on: Citrobacter koseri; experiment: Antibacterial activity against Citrobacter koseri 1742 assessed as growth inhibition at 1 mg/mL after 24 hrs by agar-disk diffusion technique; type: functional, organism-based; procedure, shortened: as §1
[29] = tested on: HCT-8; experiment: Increase in NAT2 gene expression in human HCT8 cells at 50 ug/mL after 24 hrs by RT-PCR analysis; type: ADME, cell-based; conditions: hct-8, 24 h
[30] = tested on: HCT-8; experiment: Increase in NAT1 gene expression in human HCT8 cells at 50 ug/mL after 24 hrs by RT-PCR analysis; type: ADME, cell-based; conditions: hct-8, 24 h
[31] = tested on: Enterococcus faecalis; experiment: Antibacterial activity against Enterococcus faecalis 2920 assessed as growth inhibition at 1 mg/mL after 24 hrs by agar-disk diffusion technique; type: functional, organism-based; procedure, shortened: as §1
[32] = tested on: Acinetobacter baumannii; experiment: Antibacterial activity against Acinetobacter baumannii 122 assessed as growth inhibition at 1 mg/mL after 24 hrs by agar-disk diffusion technique; type: functional, organism-based; procedure, shortened: as §1

Row | Compound | Activity [1] | Activity [2] | Activity [3] | viability at 24 h, 50 ug/mL [4] | growth inhibition (GI) [5] | TAC [6] | growth inhibition (GI) [7] | Activity [8] | Activity [9] | growth inhibition (GI) [10] | growth inhibition (GI) [11] | growth inhibition (GI) [12] | MIC [13] | Activity [14] | growth inhibition (GI) [15] | growth inhibition (GI) [16] | Activity [17] | growth inhibition (GI) [19] | growth inhibition (GI) [20] | growth inhibition (GI) [21] | also measured
1 | COc1ccc(/C=C/C(N)(S)NNC(=O)c2ccncc2)cc1 (stereo unspecified) | 9.83% | 18.2% | 48.85% | 70.7% | Active | 14% | Active | Toxic | 13.78% | inactive | Active | Active | 1.56 mg/L (≈ 4.73 µM) | 1.29% | Active | Active | 37.52% |  |  |  | Activity [18]: Toxic
2 | COc1ccc(/C=C/C(N)=S)cc1 | 12.9% | 20.3% | 54.61% | 63.8% | Active | 60% | Active | Toxic | 23.56% | inactive | Active | Active |  | 3.09% |  | inactive | 23.26% | inactive | inactive | inactive | growth inhibition (GI) [22]: inactive; growth inhibition (GI) [23]: Active; growth inhibition (GI) [24]: inactive; Activity [18]: Toxic
3 | Cc1ccc(/C=C/C(N)=S)cc1 | 14.7% | 18.4% | 24.16% | 59.8% | Active | 25.7% | Active | Toxic | 47.84% | inactive | Active | Active |  | 7.11% |  | inactive | 26.63% | inactive | inactive | inactive | growth inhibition (GI) [22]: inactive; growth inhibition (GI) [24]: inactive; Activity [18]: Toxic
4 | NC(S)(/C=C/c1ccccc1)NNC(=O)c1ccncc1 (stereo unspecified) | 12.2% | 18.9% | 59.95% | 67.9% | Active | 88.2% | Active |  | 18.72% |  | Active | Active | 0.391 mg/L (≈ 1.3 µM) | 0.95% | Active |  | 25.9% |  | Active |  | growth inhibition (GI) [25]: Active; growth inhibition (GI) [26]: Active; growth inhibition (GI) [27]: Active; growth inhibition (GI) [28]: Active; Activity [29]: Toxic; Activity [30]: Toxic
5 | Cc1ccc(/C=C/C(N)(S)NNC(=O)c2ccncc2)cc1 (stereo unspecified) | 16% | 28.5% | 72.35% | 54.3% | Active | 12.5% | Active |  | 11.15% | inactive | Active | Active | 0.781 mg/L (≈ 2.48 µM) | 1.16% | Active | Active | 13.1% |  | inactive |  | growth inhibition (GI) [25]: Active; growth inhibition (GI) [26]: Active; growth inhibition (GI) [27]: inactive; growth inhibition (GI) [22]: inactive; Activity [29]: Toxic; Activity [30]: Toxic
6 | CCOc1ccc(/C=C/C(N)(S)NNC(=O)c2ccncc2)cc1 (stereo unspecified) | 21.6% | 28.3% | 58.14% | 44.2% | Active | 25.7% | Active |  | 17.5% |  | Active | Active | 0.781 mg/L (≈ 2.27 µM) | 5.81% | inactive |  | 22.43% | inactive | inactive | inactive | Activity [29]: Toxic; growth inhibition (GI) [23]: inactive; Activity [30]: Toxic
7 | NNC(=O)c1ccncc1 [ISONIAZID] | 8.56% | 17.9% | 44.12% | 71.5% | Active | 90% |  | Toxic | 15.01% | inactive |  | inactive | 0.098 mg/L (≈ 0.715 µM) | 1.95% | Active | inactive | 38.48% | inactive | inactive | inactive | growth inhibition (GI) [25]: inactive; growth inhibition (GI) [26]: inactive; growth inhibition (GI) [27]: Active; growth inhibition (GI) [28]: inactive; growth inhibition (GI) [22]: inactive; growth inhibition (GI) [31]: inactive; growth inhibition (GI) [23]: inactive; growth inhibition (GI) [32]: inactive; growth inhibition (GI) [24]: inactive; Activity [18]: Toxic
8 | CCOc1ccc(/C=C/C(N)=S)cc1 | 13.6% | 14.8% | 61.33% | 70.1% | Active | 37.9% | Active | Toxic | 15.41% | Active | Active | Active |  | 1.56% | Active |  | 22.57% | inactive | Active | Active | growth inhibition (GI) [27]: Active; growth inhibition (GI) [28]: Active; growth inhibition (GI) [22]: inactive; growth inhibition (GI) [31]: Active; growth inhibition (GI) [24]: inactive
